Hits are enriched below; roughly 2.8% of the tested compounds scored in any of these assays.
NPY-Y2 PAM-ag – potentiates or activates human NPY-Y2 receptor. 0.45% of 220,000 active. activation, % at 3.6 µM. cells expressing NPY-Y2, potentiator/agonist read-out. P49146; in the data active = activation above about 27%;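 also: cells stimulated with NPY near EC25 plus isoproterenol at EC100; 0% = vehicle plus submaximal agonist and 100% = vehicle plus saturating agonist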
Target sequence (P49146 whole entry, looked up): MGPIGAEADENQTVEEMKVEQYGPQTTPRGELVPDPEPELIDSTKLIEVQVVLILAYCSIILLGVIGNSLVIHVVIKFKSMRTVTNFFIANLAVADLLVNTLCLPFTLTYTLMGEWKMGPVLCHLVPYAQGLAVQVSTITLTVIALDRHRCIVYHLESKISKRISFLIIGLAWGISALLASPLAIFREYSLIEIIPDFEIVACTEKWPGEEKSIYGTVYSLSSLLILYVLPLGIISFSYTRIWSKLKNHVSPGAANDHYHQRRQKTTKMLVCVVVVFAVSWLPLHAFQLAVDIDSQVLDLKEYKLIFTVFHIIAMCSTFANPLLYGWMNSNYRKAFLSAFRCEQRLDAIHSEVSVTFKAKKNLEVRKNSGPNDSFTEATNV
EP2 mod – modulators of human EP2 prostaglandin E2 receptor; P43116; AID 940; EP2-expressing cells, cAMP HTRF FRET, PGE2 co-stimulation; 0.83% of 260,000 active; induction, % at 25 µM;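 active = compounds whose cAMP rise, as percent of the full-agonist control response, exceeds 60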;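 also: rat C6 glioma line stably carrying human EP2 under a CMV promoter; the protocol text gives 20 µM as final concentration; 100% = response of wells given 1 µM PGE2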
PGE2 EP2 inh – EP2 receptor (human) inhibition. P43116. C6 glioma cells expressing human EP2, cAMP TR-FRET; cells stimulated with saturating PGE2. inhibition, % at 25 µM. 0.52% of 260,000 active;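 active = percent inhibition above 40 after rounding to a whole number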;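 also: rat C6 glioma host cells with rolipram phosphodiesterase inhibitor present; the protocol text gives 20 µM as final concentration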
NPY1 pot ag – potentiators or agonists of human neuropeptide Y receptor Y1; AID 1304; NPY-Y1 expressing cells, potentiator/agonist activation; activation, % at 3.6 µM; 0.37% of 220,000 active; P25929; in the data active = activation above about 33%, passing the limit was not always enough;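 also: cells stimulated with NPY at EC10 then isoproterenol at EC100; 0% = low agonist plus stimulus and 100% = saturating agonist plus stimulus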
NPY-Y2 antag – antagonists of human neuropeptide Y receptor Y2. P49146. NPY-Y2 expressing cells, antagonist mode. inhibition, % at 2.7 µM. 0.99% of 140,000 active; in the data active = inhibition above about 17%;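 also: 0% = vehicle with agonist challenge and 100% = reference antagonist with challenge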
NPY-Y1 antag – blocks the human neuropeptide Y Y1 receptor; P25929; HEK293-CNG Y1 cells, membrane potential fluorescence; NPY at EC95, then isoproterenol; inhibition, % at 3.6 µM; 1% of 200,000 active; AID 1040;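 active = inhibition above the campaign mean inhibition of all tested compounds plus 3 SD, cut at about 20% in these data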;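 also: 0% = DMSO wells given NPY plus isoproterenol and 100% = isoproterenol alone without NPY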
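Material: Y1- and CNG-channel-expressing HEK293 cells / Probe or stimulus: NPY 25 nM then isoproterenol 1 µM plus Ro 20-1724 25 µM / Doses: 3.6 µM single dose, DMSO 0.4% / Schedule: compound incubation 1 h at room temperature, readout 45 min post-stimulation / Signal: membrane potential fluorescence / Benchmarks: isoproterenol-only wells as full block versus NPY-plus-isoproterenol wells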
The depositor's hits bear a star; . = no result given; ! = repeats disagree.

SMILES	NPY-Y2 PAM-ag	EP2 mod	PGE2 EP2 inh	NPY1 pot ag	NPY-Y2 antag	NPY-Y1 antag
Cc1cc2cc(C(c3nnnn3C(C)(C)C)N3CCN(c4ccccc4)CC3)c(=O)[nH]c2cc1C (configuration not stated)	.	30.5	9.4	.	.	.
O=S(=O)(NC1CCCc2ccccc21)c1ccc(S(=O)(=O)N2CCCCC2)cc1 (configuration not stated)	.	-52.5	10.9	.	.	.
COc1ccc(C(=O)CSc2nnc(-c3ccc(OC)cc3OC)o2)cc1	.	-27.5	11.8	.	.	.
c1ccc2cc(-c3cc(-c4cc(-c5ccc6ccccc6c5)on4)no3)ccc2c1	.	-28.4	45.3*	.	.	.
CCOC(=O)C(C)(C)N(Cc1ccc(Cl)cc1)S(=O)(=O)c1ccc(Cl)c([N+](=O)[O-])c1	66.4*	39.7	10.4	64.8*	0.7	-12.4
CCC(C)NC(=O)c1ccc2nc(NC(=O)c3ccc(C(=O)OC)cc3)sc2c1 (configuration not stated)	.	-45.9	15.2	.	.	.
Cc1ccc(S(=O)(=O)N2CCN(CCO)CC2)cc1-c1nnc2c3ccccc3c(C)nn12	-28.4	.	4.7	-39.7	57.0*	11.4
Cc1ccc(NC(=O)C2(N(C(=O)Cn3nnnc3N)c3ccc(C)cc3)CCCCC2)cc1	34.0*	42.6	9.3	40.6*	1.3	-6.0
CN(C)c1ccc(CN(C)C2CCCCC2)cc1	-8.7	19.6	5.4	-14.3	4.4	-0.5
Cc1cc(Br)ccc1SCC(=O)OCC(=O)N1CCN(C(=O)c2ccco2)CC1	-35.8	0.7	1.5	-61.5	7.8	15.1
CCOC(=O)c1c(NC(=O)CSc2nc3ccccc3s2)sc(C(C)=O)c1C	-32.3	11.8	17.7	-33.2	22.3*	39.0*
Cc1ccc2[nH]c(=O)c(CN(Cc3cccs3)Cc3nnnn3C3CCCC3)cc2c1	.	75.1*	14.9	.	.	.
OCC[n+]1c(-c2cccs2)cc(-c2cccs2)cc1-c1cccs1	.	6.4	14.5	.	.	.
O=C(NCc1cccnc1)/C(=C\c1ccc(-c2ccc(Cl)c(Cl)c2)o1)S(=O)(=O)c1ccccc1	-18.3	-48.2	1.8	-43.6	17.1*	23.9*
CNC(=O)C(=O)Nc1c(C)cc(C)cc1C	-1.5	3.6	1.5	5.8	2.5	9.5
COc1ccc([C@@H](Nc2ccccn2)c2cc(C(C)(C)C)cc(C(C)(C)C)c2O)cc1	.	36.2	45.9*	.	.	.
Cc1cccc2cc(CN(Cc3ccco3)C(=S)NC3CCCCC3)c(=O)[nH]c12	.	44.5	9.6	.	.	.
CCOCCCNC(=O)C(c1ccc(Cl)cc1)N1CCN(c2ccccc2)CC1 (configuration not stated)	.	11.3	11.2	.	.	.
O=C1/C(=C/c2ccncc2)SC(=S)N1Nc1ccccc1	3.0	-36.9	64.1*	-13.8	.	.
Cc1cc(-c2onc(C)c2C(=O)Nc2ccc(C(F)(F)F)cc2)no1	-15.0	-0.9	7.6	1.4	.	.
O=C(Nc1ccccc1N1CCCCC1)c1ncoc1-c1ccc(F)cc1	-13.2	63.4*	8.6	-15.0	2.1	4.8
Cc1ccc(-c2c(C(=O)N(C)Cc3ccccc3)oc(=O)c3ccccc23)cc1	-19.7	55.9	6.1	-28.6	33.9*	35.2*
Cc1cc(N=Nc2ccccc2)c(NCC(O)C(O)C(O)CO)cc1C (configuration not stated)	56.6*	-47.2	5.9	73.2*	.	-16.3
CN1/C(=C\C=O)C(C)(C)c2ccccc21	-17.7	-36.9	5.7	-23.6	.	5.6
CCN(CC)C(=O)Cn1cc(SCC(=O)NCc2ccco2)c2ccccc21	4.8	-2.9	4.5	6.2	.	4.7
SMILES	NPY-Y2 PAM-ag	EP2 mod	PGE2 EP2 inh	NPY1 pot ag	NPY-Y2 antag	NPY-Y1 antag
CCOc1ccccc1C1Nc2ccccc2-c2cc(C)nn21 (configuration not stated)	.	61.8*	13.1	.	.	.
CC(=O)Nc1ccc(CN2CCc3c(nc(N4CCC(C)CC4)[nH]c3=O)C2)cc1	.	-40.1	9.5	.	.	.
Cc1cc2cc(CN(Cc3ccc(Cl)cc3)C(=O)c3cnccn3)c(=O)[nH]c2cc1C	.	-19.5	6.2	.	.	.
O=C(Nc1cc(C(F)(F)F)ccc1N1CCOCC1)C1Cc2ccccc2CN1C(=O)c1ccco1 (configuration not stated)	8.2	29.8	3.4	2.2	19.1*	25.6*
COc1ccccc1N1CCN(c2nc(C)nc3c2oc2ccccc23)CC1	-20.5	6.3	8.9	-30.8	19.5*	31.9*
CC(C)(C)c1ccc(CN2CCN([C@H](c3ccccc3)c3ccc(Cl)cc3)CC2)cc1	.	15.2	45.3*	.	.	.
O=C(Nc1ccc(Cl)cc1F)c1ccc(COc2c(F)c(F)c(F)c(F)c2F)o1	-19.6	-25.5	7.6	-21.5	16.0	15.0
CCn1ncc(Br)c1C(=O)Nc1ccc(F)cc1F	3.7	-4.0	5.7	2.3	1.7	1.9
O=C(Nc1nccs1)c1ccc(S(=O)(=O)NCc2cccs2)cc1	15.8	-22.6	5.4	4.1	-1.7	-3.2
Cc1nc2ccccc2c(=O)n1Cc1ccco1	-10.2	-20.7	9.2	-3.4	.	.
Cc1ccc(C(=O)N2C(=O)C(c3ccccc3)Oc3ccccc32)cc1 (configuration not stated)	26.9	87.2*	9.8	18.2	.	.
CCC(=O)N(Cc1c(C)nn(-c2ccccc2)c1Cl)c1ccc(Cl)cc1	-11.1	46.6	3.2	-13.7	18.9*	28.6*
CC(C)(C)c1ccc(/C=N/NC(=S)NCc2ccccc2)cc1	1.2	0.1	1.2	9.7	2.9	3.2
CCOP1(=O)OCC2OC(n3cnc4c(N)ncnc43)C(O)C2O1 (configuration not stated)	-5.5	103.6*	4.9	9.2	.	.
Cc1ccc(/C=N/NC(=O)NC2CCCCC2)o1	-5.9	2.0	13.3	6.8	.	-0.7
COc1ccccc1N1C(=O)C=C(Sc2nc(C)cc(C)n2)C1=O	-17.3	-61.5	42.2*	-0.6	.	.
CC(C)[C@]1(Cl)CC[C@H]2[C@]3(C)CCC[C@@](C)(C(=O)O)[C@H]3C[C@@H](Cl)[C@]2(Cl)[C@H]1Cl	.	34.9	47.6*	.	.	.
C=CCN1CCN(C(c2ccccc2F)c2nnnn2C2CCCC2)CC1 (configuration not stated)	.	-0.2	7.7	.	.	.
O=C(O)c1ccccc1-c1ccccc1C(=O)Nc1ccc2c(c1)[nH]c(=O)c1ccccc12	9.8	7.0	46.1*!	3.4	.	.
Cc1sc(N)nc1C12CC3CC(CC(C3)C1)C2	35.3*	11.9	10.0	46.7*	.	-11.1
O=C(c1cccnc1)C1CCN(C(=O)C2CCCCC2)CC1	.	-3.2	.	.	.	.
Cc1cc2c(C)ccc(C)c2nc1SCC(=O)Nc1c(C)cccc1C	.	-1.0	7.1	.	.	.
CC1CCC(NC(=O)C2c3ccccc3C(=O)N2Cc2cccs2)CC1 (configuration not stated)	-0.3	22.8	4.5	-15.1	12.1	18.0
CCCc1[nH]nc2c1C(c1cc(Cl)ccc1O)C(C#N)=C(N)O2 (configuration not stated)	.	-139.5	19.5	.	.	.
Cc1cc(N2CCCCC2)nc(NCc2ccccc2)n1	-12.0	-38.2	32.2	-22.5	10.3	9.4
N#Cc1sc2nc(-c3ccncc3)cc(C(F)(F)F)c2c1N	.	7.0	7.9	.	.	.
